KCNQ1 block: inhibitors of human KCNQ1 channel, primary screen, cell-based, thallium flux, high-throughput. Potassium voltage-gated channel subfamily KQT member 1 (Homo sapiens), P51787. CHO-K1 KCNQ1, FluxOR thallium flux fluorescence; stronger effect = higher value. B-score at 10 µM. actives 1.3% (n = 310,000);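 active = compounds whose thallium flux B-score, printed positive for inhibition, exceeds three library SD while starting fluorescence stays within three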;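 also: channel opened by potassium depolarization with thallium stimulus after 20 min compound exposure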
Target sequence (P51787 whole entry, looked up): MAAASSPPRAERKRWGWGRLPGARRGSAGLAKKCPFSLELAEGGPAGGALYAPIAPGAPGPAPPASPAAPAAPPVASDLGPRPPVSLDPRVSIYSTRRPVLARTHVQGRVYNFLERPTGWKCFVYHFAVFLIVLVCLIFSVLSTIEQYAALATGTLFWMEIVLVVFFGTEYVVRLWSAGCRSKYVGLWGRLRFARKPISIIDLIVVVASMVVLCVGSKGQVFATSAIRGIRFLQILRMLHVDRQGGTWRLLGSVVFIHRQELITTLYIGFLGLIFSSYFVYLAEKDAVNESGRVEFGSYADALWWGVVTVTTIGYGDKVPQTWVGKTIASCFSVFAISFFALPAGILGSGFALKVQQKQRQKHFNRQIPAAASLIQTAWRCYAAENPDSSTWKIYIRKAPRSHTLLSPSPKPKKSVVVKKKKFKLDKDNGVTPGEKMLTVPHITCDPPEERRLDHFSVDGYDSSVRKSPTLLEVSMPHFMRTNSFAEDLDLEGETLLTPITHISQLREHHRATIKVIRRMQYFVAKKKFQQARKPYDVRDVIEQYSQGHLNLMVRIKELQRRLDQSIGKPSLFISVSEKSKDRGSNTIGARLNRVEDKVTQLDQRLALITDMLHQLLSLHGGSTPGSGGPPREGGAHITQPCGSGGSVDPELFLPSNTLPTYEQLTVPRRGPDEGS
KCNK9 inh: KCNK9 potassium channel inhibitors, primary screen, HEK293 cells, thallium flux. FluxOR thallium flux fluorescence; stronger effect = lower value. B-score at 10 µM. actives 1.2% (n = 310,000);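 active = ratio B-score over 3 SD below the library mean, with starting fluorescence within 5 SD of its mean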;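 also: negative B-score means less thallium flux so channel inhibition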
KCNQ1 act: potentiators or activators of KCNQ1 channel, primary screen, cell-based, thallium flux, high-throughput. CHO-K1 KCNQ1, thallium flux FluxOR fluorescence; stronger effect = higher value. B-score at 10 µM. actives 0.35% (n = 310,000). AID 2648, 2010;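 active = fluorescence ratio B-score, a plate-corrected score, at least three library SD, with initial intensity B-score within 5 SD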
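Medium – assay buffer, equal DMSO in all wells · Material – CHO-K1 cell line with stable KCNQ1 potassium channel expression · Signal – kinetic FluxOR thallium fluorescence, 10-s 1-Hz baseline, 110-s post-stimulus read · Compound – single concentration per compound, DMSO matched to controls · Schedule – 37 °C overnight plating, 90-min dark dye load, 20-min compound pretreatment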
Kir21 inh: inhibitors of mouse Kir2.1 inward-rectifier potassium channel. Inward rectifier potassium channel 2 (Mus musculus), P35561. HEK293-Kir2.1, FluxOR thallium flux fluorescence; stronger effect = lower value. B-score at 10 µM. actives 0.85% (n = 310,000). AID 1672, 2009;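 active = fluorescence ratio B-score at or below minus 3 SD of library scores, with starting-brightness B-score within 2 SD, cut at about -4.2 in these data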;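 also: channel flux triggered by added potassium and thallium sulfate stimulus; B-score of peak minus minimum fluorescence over baseline after thallium stimulus; more negative B-score means stronger Kir2.1 block with less thallium influx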
KCNK3 block: human KCNK3 channel inhibitors, primary screen, CHO cells, FluxOR thallium flux, B-score; B-score at 10 µM; FluxOR fluorescence; stronger effect = lower value; Potassium channel subfamily K member 3 (Homo sapiens), O14649; actives 0.84% (n = 340,000);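 active = B-score under library mean minus 4 SD, starting fluorescence ratio at most library mean plus 5 SD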;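 also: more negative B-score means stronger inhibition of thallium flux through KCNK3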
hERG protect: hERG rescue from dofetilide block, primary screen, cell-based, CHO-hERG, FluxOR thallium flux, dofetilide IC70. Voltage-gated inwardly rectifying potassium channel KCNH2 (Homo sapiens), Q12809. dofetilide IC70 present. activation (rescue from dofetilide block), less the hit threshold, % at 10 µM. actives 0.51% (n = 310,000). AID 1511, 2009;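 active = activation above the mean of controls blocked by dofetilide plus 5 SD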;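 also: thallium influx through hERG after potassium depolarization seen as dye fluorescence rise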
Each line names hits and unclear results; the compound was inactive in the other large screens. Most compounds without a hit are left out; they make up all but 3.7% or so of the library.

COc1ccccc1N(Cc1ccccc1)S(=O)(=O)c1cccc(C(=O)Nc2ccccn2)c1	none
O=C(Nc1nc(-c2cccs2)cs1)c1ccc(S(=O)(=O)N2CCCCC2)cc1	KCNQ1 block 6
O=C(COC(=O)C1(c2ccccc2F)CCCC1)NCc1cccs1	Kir21 inh -6.85
Cc1noc(-c2ccccc2)c1NC(=O)Nc1ccccc1	none
Cc1nn(C(=O)CNC(=O)c2ccccc2)c(C)c1C	hERG protect 8.0
N/C(=N\OC(=O)c1ccc([N+](=O)[O-])cc1)c1cccnc1	none
CC1(C)CC(c2nc(-c3ccc(Cl)cc3)cs2)CCS1 (configuration not stated)	KCNQ1 block 9
COc1ccc(C(CCNCc2ccc(OC(C)C)cc2)C(C)C)cc1 (configuration not stated)	Kir21 inh -4.5
C[C@@H]1CN([C@H](C)CO)C(=O)c2cccc(NS(=O)(=O)c3cccs3)c2O[C@H]1CN(C)Cc1ccccc1	none (no result: KCNQ1 block, KCNK9 inh, KCNQ1 act, Kir21 inh, hERG protect)
COc1ccc(CCNC(=O)CCC(=O)N2CCOc3ccccc32)cc1OC	none
Cn1c(Oc2ccc(Cl)cc2)c(C=O)c2ccccc21	none
Cc1nc2ccc(Cl)cn2c1C(=O)NN	none
O=C(Nc1ccccc1)N(O)c1ccc(Cl)cc1	KCNQ1 block 6
CC(c1ccccc1)n1c(-c2ccc(Cl)cc2)n[nH]c1=S (configuration not stated)	hERG protect 7.8
C/C(=N\OCc1nc2ccccc2c(=O)n1/N=C/c1cc(C)cc([N+](=O)[O-])c1O)c1ccccc1	KCNQ1 block 9
O=C(Nc1ccc(C(O)(C(F)(F)F)C(F)(F)F)cc1)c1ccc(Cl)c([N+](=O)[O-])c1	KCNQ1 block 6
CC(=O)c1c(N2CCCC2)[nH]c(-c2ccccc2)nc1=S	KCNQ1 act 9, hERG protect 7.3
CN(C)CCN(Cc1ccccc1)c1ccnc(N(C)C)c1C#N	none
Cc1cc(C)c(S(=O)(=O)NCCc2ccccc2)c(C)c1	Kir21 inh -10
CNC(=O)N(O)C1N(/N=C/c2ccccc2OC)C(=S)SC1(C)C (configuration not stated)	none
Cc1ccc(S(=O)(=O)c2n[nH]n3c2nc(=O)c2ccccc23)cc1	hERG protect 8.6
CCOc1ccc(/C=C2\CCCc3c2nc2ccccc2c3C(=O)O)cc1OC	KCNQ1 block 19
NS(=O)(=O)c1ccc(CCNC(=O)CSc2nc3ccccc3c(=O)n2CCC(=O)N2CCCCC2)cc1	none
Cc1ccc(S(=O)(=O)Nc2ccccc2-c2ccccc2NS(=O)(=O)c2ccc(C)cc2)cc1	KCNQ1 block 7
COc1ccc(C(=O)N2CCN(c3ncccn3)CC2)cc1[N+](=O)[O-]	none
CN1CCN(c2ccc(Nc3ccnc4cc(Cl)ccc34)cc2)CC1	Kir21 inh -6.8
Clc1ccc2nc(N3CCNCC3)nc(-c3ccccc3)c2c1	Kir21 inh -4.9
O=C(CSc1ccccc1)Nc1ccccc1N1CCOCC1	Kir21 inh -8.5
CC(NC(=O)Nc1ccc([N+](=O)[O-])cc1)C(c1ccccc1)N1CCOCC1 (configuration not stated)	none
COc1ccc(-c2csc(NC(=O)c3ccc(S(=O)(=O)N4CCc5ccccc5C4)cc3)n2)cc1	none
O=C(Nc1ncc([N+](=O)[O-])s1)c1ccccc1Br	KCNQ1 block 8
O=C(NCCN1CCOCC1)/C(=C\c1ccccc1F)NC(=O)c1ccccc1	none
CCOC(=O)c1[nH]c(=O)[nH]c1COC(=O)c1cc2ccccc2o1	hERG protect 6.2
COC(=O)c1cn(NC(=O)CCC2CCCC2)c(=O)c2ccccc12	hERG protect 5.8
COc1ccc(C(=O)C2CCCN(Cc3ccc(Sc4nncn4C)o3)C2)cc1F (configuration not stated)	none
COc1ccc(NC(=S)NC(=O)c2csnn2)cc1	KCNQ1 act 24, hERG protect 16
Cc1ccc(CN2CCN(Cc3cnc(N4CCOCC4)s3)CC2CCO)o1 (configuration not stated)	none
C/C(=N\N=C(c1ccccc1)c1ccccc1)c1cccs1	KCNQ1 block 6
O=C(NCCc1ccc(Cl)cc1)c1ccc2c(c1)OCCO2	none
O=[N+]([O-])c1ccc2nc(Cl)nc(-c3ccccc3)c2c1	none
Cc1ccc(N=Nc2ccc(O)c3ncccc23)cc1	KCNQ1 act 16, hERG protect 20
COc1ccc(NC(=O)N2CCCC2C(=O)NCC2CCCCC2)cc1 (configuration not stated)	none
CSc1c(CC(=O)Nc2ccccc2)n(C)c2ccccc12	none
CC(OC(=O)Cc1c[nH]c2ccccc12)C(=O)Nc1ccccc1F (configuration not stated)	Kir21 inh -5.7
S=C(Nc1cc(Cl)ccc1Oc1ccccc1)N1CCN(c2ccccn2)CC1	none
Cc1ccccc1N1CCN(C(=O)c2cc(C3CC3)nn2-c2ccccc2)CC1	KCNK3 block -9 (no result: KCNQ1 block, KCNK9 inh, KCNQ1 act, Kir21 inh, hERG protect)
CC(=O)NCc1ccc(C(=O)CN2C(=O)NC3(CCCCC3C)C2=O)s1 (configuration not stated)	none (no result: KCNQ1 block, KCNK9 inh, KCNQ1 act, Kir21 inh, hERG protect)
CCC1Oc2ccccc2N(CC(=O)NCCN2CCCC2)C1=O (configuration not stated)	none
O=C(COC(=O)c1ccc(O)cc1)Nc1cccc(S(=O)(=O)N2CCCCC2)c1	none
Cc1cccc(CCNC(=O)c2cccc3c2C(=O)N(C2CCCCC2)C3)c1	none
Cc1cccc(C)c1NC(=O)CN(C)C(=O)C(c1ccccc1)c1ccccc1	none
Cc1nc2c(c(C)nn2-c2ccccc2)c(C)c1CCC(=O)Nc1ccc(CN2CCCC2)cc1	Kir21 inh -9
CCCCCCCCNS(=O)(=O)CCNCc1ccc(OC)cc1	none (no result: KCNQ1 block, KCNK9 inh, KCNQ1 act, Kir21 inh, hERG protect)
C=C(C)Cn1cnc2cc(C)c(C)cc21	hERG protect 8.6
CC1CCN(S(=O)(=O)c2ccc(NC(=O)c3ccncc3)cc2)CC1	none
COC(=O)C1CCN(CC(=O)NC(=O)NC2CCCCC2)CC1	none
O=C(NCCc1ccc(Cl)cc1Cl)C1=CC=CN2CCS(=O)(=O)N=C12	none (no result: KCNQ1 block, KCNK9 inh, KCNQ1 act, Kir21 inh, hERG protect)
O=C(Nc1ccccc1Cl)c1cccc(NC(=O)C2CCCC2)c1	KCNK9 inh -6.9
CCN(CC)C(=O)c1cc2sc3ccccc3c2s1	KCNK9 inh -7.5
CC1=CC2=NC(=O)/C(=C\c3cccn3CCOc3cccc(C)c3)C(=N)N2O1	KCNK9 inh -7
CCOc1cc(/C=C(\C#N)C(=O)Nc2cccc(C(=O)O)c2)cc(Br)c1OC(=O)c1ccc(OC)cc1	Kir21 inh -5.3
O=C1CSC(c2ccccc2F)N1c1cc(Cl)ccc1O (configuration not stated)	Kir21 inh -6
Cc1cccnc1Nc1nc(-c2ccccn2)cs1	none
CCN(CC)C1=N/C(=C\c2ccco2)C(=O)N1c1ccccc1	none
O=C(Nc1nnc(-c2ccc3c(c2)CCCC3)o1)c1ccccc1Cl	KCNQ1 act 12

Screening results as filed in PubChem.
